In ChEMBL document CHEMBL1128326, “N-acylated alpha-amino acids as novel oral delivery agents for proteins” (1995):

Test system: Rattus norvegicus
Assay: The compound was tested for oral delivery of calcitonin, activity is measured as reduction in serum calcium levels at 400 mg/kg and dose of calcitotin is 10 ug/kg
Format: functional
Settings: not given
Outline: (§1)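 Male Sprague-Dawley rats (125–150 g; groups of 6–7) were anesthetized with ketamine 44 mg/kg plus thiazine 0.5 mg/kg. They were given an aqueous pH 7.2 solution of compound with salmon calcitonin (400 mg/kg and 10 μg/kg) by oral gavage at 2 mL/kg. Control groups received calcitonin alone or compound alone. Tail-artery blood was sampled serially, and serum calcium was measured with a kit; results are % decrease, mean ± SE.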

Q: For `CC(C)C[C@H](NC(=O)C1CCC(C)CC1)C(=O)O` (stereo partly drawn), which “Ca2+ reduction” value is on record?
A: The value was -15.52.

Q: With `CC(C)C[C@H](NC(=O)C1CCCCC1C)C(=O)O` (stereo partly drawn) as the compound, how does the “Ca2+ reduction” value read?
A: The value was -18.27.

Q: For `CC(C)C[C@H](NC(=O)c1ccccc1)C(=O)O`, which “Ca2+ reduction” value is on record?
A: Its value is -12.9.

Q: For `CC(C)C[C@H](NC(=O)C1CCCCC1)C(=O)O.N=C(N)NCCC[C@H](NC(=O)C1CCCCC1)C(=O)O.O=C(N[C@@H](Cc1ccc(O)cc1)C(=O)O)C1CCCCC1`, which “Ca2+ reduction” value is on record?
A: Its value is -33.9.

Q: `CC(C)C[C@H](NC(=O)C1CCCC(C)C1)C(=O)O` (stereo partly drawn) was tested. Which “Ca2+ reduction” value did it give?
A: Its value is -13.69.

Q: For `CC(C)C[C@H](NC(=O)c1ccc([N+](=O)[O-])cc1)C(=O)O`, which “Ca2+ reduction” value is on record?
A: The value was -11.8.

Q: With `CC(C)C[C@H](NC(=O)c1cccc([N+](=O)[O-])c1)C(=O)O` as the compound, how does the “Ca2+ reduction” value read?
A: Its value is -14.5.

Q: Which “Ca2+ reduction” value does the source give for `CC(C)C[C@@H](NC(=O)C1CCCCC1)C(=O)O` here?
A: The value was -18.32.

Q: `CC(C)C[C@H](NC(=O)CCC1CCCCC1)C(=O)O` was tested. Which “Ca2+ reduction” value did it give?
A: Its value is -14.97.

Q: How did the “Ca2+ reduction” value turn out when `CC(C)C[C@H](NC(=O)C1CCCCCC1)C(=O)O` was run?
A: The value was -19.76.

Q: How did the “Ca2+ reduction” value turn out when `CC(C)C[C@H](NC(=O)c1ccccc1[N+](=O)[O-])C(=O)O` was run?
A: The value was -6.61.

Q: For `CC(C)C[C@H](NC(=O)C1CCCCC1)C(=O)O`, which “Ca2+ reduction” value is on record?
A: Its value is -21.82.

Species on record: Rattus norvegicus
Assay: The compound was tested for oral delivery of calcitonin, activity is measured as reduction in serum calcium levels.
Format: functional
Parameters: unit not given beside the values
Settings: not given
Outline: as §1

Q: With `COc1cccc(C(=O)N[C@@H](CC(C)C)C(=O)O)c1` as the compound, how does the “Ca2+ reduction” value read?
A: Its value is -7.9.

Q: With `CC(C)C[C@H](NC(=O)C1CC1)C(=O)O` as the compound, how does the “Ca2+ reduction” value read?
A: Its value is -3.87.

Q: With `CC(C)C[C@H](NC(=O)C1CCCC1)C(=O)O` as the compound, how does the “Ca2+ reduction” value read?
A: The value was -6.28.

Q: How did the “Ca2+ reduction” value turn out when `CC(C)C[C@H](NC(=O)C1CCCCC1C(=O)O)C(=O)O` (stereo partly drawn) was run?
A: Its value is -10.47.

Biological target: Serine protease 1 (Homo sapiens) (UniProt P07477)
Assay: The compound was tested for inhibitory activity against trypsin at 10 mg/mL
Settings: not given
Outline: (§2)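 Trypsin activity was taken from USP pancreatin at 1 mg/mL final, in 50 mM potassium phosphate pH 7.6 at 37 °C. Test compound was preincubated with enzyme for 10 min. The reaction was started with N-benzoyl-L-arginine p-nitroanilide (300 μM final), and p-nitroaniline formation was followed at 400 nm over 12 min. Percent inhibition was calculated at 12 min from reaction rates versus compound-free controls.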

Sequence of Serine protease 1 (Homo sapiens) (P07477 whole entry): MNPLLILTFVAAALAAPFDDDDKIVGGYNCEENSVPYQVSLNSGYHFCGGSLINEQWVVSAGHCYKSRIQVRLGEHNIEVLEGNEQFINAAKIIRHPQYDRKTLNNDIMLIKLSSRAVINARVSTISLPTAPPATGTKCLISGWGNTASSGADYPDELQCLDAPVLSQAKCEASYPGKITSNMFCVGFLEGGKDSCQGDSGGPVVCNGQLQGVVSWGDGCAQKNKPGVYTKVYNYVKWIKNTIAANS

Q: How did the inhibition turn out when `CC(C)C[C@H](NC(=O)C1CCCCC1)C(=O)O` was run?
A: Its inhibition is 39%.

Biological target: Serine protease 1 (Homo sapiens) (UniProt P07477)
Assay: The compound was tested for inhibitory activity against trypsin, activity is expressed as %inhibition.
Settings: concentration not given here
Outline: as §2

Q: How did the inhibition turn out when `O=C(N[C@H](C(=O)O)c1ccccc1)C1CCCCC1` was run?
A: Its inhibition is 44%.

Species on record: Rattus norvegicus
Assay: The compound was tested for oral delivery of interferon-alpha in rats.
Settings: not given

Q: How did the Amount delivered turn out when `O=C(N[C@H](C(=O)O)c1ccccc1)C1CCCCC1` was run?
A: The Amount delivered was 3808 pg/mL.

Test system: Rattus norvegicus
Assay: The compound was tested for oral delivery of interferon-alpha in rats.(compound dose=800 mg/kg; inf-alpha dose= 1 mg/kg)
Settings: not given

Q: For `O=C(N[C@H](C(=O)O)c1ccccc1)c1ccccc1`, which Amount delivered is on record?
A: The Amount delivered was 8427 pg/mL.

Q: How did the Amount delivered turn out when `NCCCC[C@H](NC(=O)C1CCCCC1)C(=O)O` was run?
A: Its Amount delivered is 3340 pg/mL.

Q: With `O=C(CCC1CCCCC1)N[C@H](C(=O)O)c1ccccc1` as the compound, how does the Amount delivered read?
A: The Amount delivered was 3026 pg/mL.

Q: `NC(=O)NCCC[C@H](NC(=O)C1CCCCC1)C(=O)O` was tested. Which Amount delivered did it give?
A: The Amount delivered was 1922 pg/mL.

Q: Which Amount delivered does the source give for `CCC(C)[C@H](NC(=O)C1CCCCC1)C(=O)O` (stereo partly drawn) here?
A: Its Amount delivered is 340 pg/mL.

Q: How did the Amount delivered turn out when `O=C(N[C@@H](Cc1ccccc1)C(=O)O)C1CCCCC1` was run?
A: The Amount delivered was 611 pg/mL.

Q: For `O=C(CC1CCCCC1)N[C@H](C(=O)O)c1ccccc1`, which Amount delivered is on record?
A: Its Amount delivered is 6401 pg/mL.

Q: `O=C(N[C@H](C(=O)O)c1ccccc1)c1ccccc1O` was tested. Which Amount delivered did it give?
A: Its Amount delivered is 757 pg/mL.

Q: `O=C(N[C@H](C(=O)O)c1ccccc1)C1CCCCCC1` was tested. Which Amount delivered did it give?
A: Its Amount delivered is 4066 pg/mL.

Q: For `O=C(N[C@H](C(=O)O)c1ccccc1)C1CCCC1`, which Amount delivered is on record?
A: Its Amount delivered is 4707 pg/mL.

Q: Which Amount delivered does the source give for `N=C(N)NCCC[C@H](NC(=O)C1CCCCC1)C(=O)O` here?
A: Its Amount delivered is 2107 pg/mL.

Q: `O=C(N[C@@H](Cc1ccc(O)cc1)C(=O)O)C1CCCCC1` was tested. Which Amount delivered did it give?
A: The Amount delivered was 3422 pg/mL.

Test system: Rattus norvegicus
Assay: The compound was tested for oral delivery of interferon-alpha in rats.(compound dose=400 mg/kg; inf-alpha dose= 250 ug/kg)
Settings: not given

Q: Which Amount delivered does the source give for `O=C(N[C@H](C(=O)O)c1ccccc1)C1CCCCC1` here?
A: Its Amount delivered is 434 pg/mL.

Test system: Rattus norvegicus
Assay: The compound was tested for oral delivery of interferon-alpha in rats.(compound dose=400 mg/kg; inf-alpha dose= 500 ug/kg)
Settings: not given

Q: For `O=C(N[C@H](C(=O)O)c1ccccc1)C1CCCCC1`, which Amount delivered is on record?
A: Its Amount delivered is 2598 pg/mL.
